# Tests used:
# [1] = test system: subjects with obesity; assay: Safety and tolerability; format: in vivo, human
# In short: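 Safety was followed through both 12-week periods of randomised crossover s.c. weekly dosing (0.25, 0.5, then 1.0 mg, 4 weeks each) versus matching placebo. Assessments were adverse events, hypoglycaemic events and blood pressure.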
# [2] = Multiple-dose pharmacokinetics of semaglutide; format: in vivo, human
# In short: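 Test compound (1.34 mg/mL) was given s.c. once weekly at 0.25 mg for 4 weeks, 0.5 mg for 4 weeks, then 1.0 mg for 4 weeks. Steady-state trough concentrations were taken after 4, 8 and 12 weeks. After a further clinic 1.0 mg dose, steady-state parameters were derived from 0–168 h concentration-time curves.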
# [3] = 12 weeks, once-weekly s.c. escalated to 1.0 mg
structure (smiles),measurement,setting,value
CC[C@H](C)[C@H](NC(=O)[C@H](Cc1ccccc1)NC(=O)[C@H](CCC(=O)O)NC(=O)[C@H](CCCCNC(=O)COCCOCCNC(=O)COCCOCCNC(=O)CC[C@H](NC(=O)CCCCCCCCCCCCCCCCC(=O)O)C(=O)O)NC(=O)[C@H](C)NC(=O)[C@H](C)NC(=O)[C@H](CCC(N)=O)NC(=O)CNC(=O)[C@H](CCC(=O)O)NC(=O)[C@H](CC(C)C)NC(=O)[C@H](Cc1ccc(O)cc1)NC(=O)[C@H](CO)NC(=O)[C@H](CO)NC(=O)[C@@H](NC(=O)[C@H](CC(=O)O)NC(=O)[C@H](CO)NC(=O)[C@@H](NC(=O)[C@H](Cc1ccccc1)NC(=O)[C@@H](NC(=O)CNC(=O)[C@H](CCC(=O)O)NC(=O)C(C)(C)NC(=O)[C@@H](N)Cc1cnc[nH]1)[C@@H](C)O)[C@@H](C)O)C(C)C)C(=O)N[C@@H](C)C(=O)N[C@@H](Cc1c[nH]c2ccccc12)C(=O)N[C@@H](CC(C)C)C(=O)N[C@H](C(=O)N[C@@H](CCCNC(=N)N)C(=O)NCC(=O)N[C@@H](CCCNC(=N)N)C(=O)NCC(=O)O)C(C)C [semaglutide],Severe or blood glucose-confirmed symptomatic hypoglycaemic events,[1]; 12 weeks,No severe or blood glucose‐confirmed symptomatic hypoglycaemic events were reported
same,Serious AEs,[1]; [3],no serious AEs were reported
same,Severity of AEs,[1]; [3],mild or moderate
same,Observed mean changes from baseline in systolic and diastolic blood pressure,"[1]; week 12, either treatment",≤ 2 mm Hg
same,Mean trough value (CV),"[2]; 0.25 mg s.c. once-weekly, after 4 weeks of treatment",4.64 (32.5) nmol/L
same,Mean trough value (CV),"[2]; 0.5 mg s.c. once-weekly, after 8 weeks of treatment",10.25 (23.3) nmol/L
same,Mean trough value (CV),"[2]; 1.0 mg s.c. once-weekly, after 12 weeks of treatment",19.73 (21.9) nmol/L
